Activity calls are given as the source filed them. The calls are words filed in the database; no cut-off is given here.
Legend:
Pseudomonas aeruginosa = assay: Toxicity in Pseudomonas aeruginosa PA14 assessed as reduction in bacterial growth after 18 hrs; assay type: organism-based; conditions: in vivo
HEK293 = assay: Cytotoxicity against HEK293 cells assessed as reduction in cell viability by MTT assay; assay type: cell-based; conditions: Homo sapiens
A549 = assay: Cytotoxicity against human A549 cells assessed as reduction in cell viability by MTT assay; assay type: cell-based
Hathewaya histolytica = assay: Toxicity in Clostridium histolyticum DSM 1126 assessed as reduction in bacterial growth after 48 hrs; assay type: organism-based; conditions: in vivo
Procedure, shortened: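 Brain heart infusion broth; inoculum adjusted to McFarland 2 then prediluted 1:100. […] Means of at least two independent determinations.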

[1] = Toxicity in 1 day post-fertilized zebrafish embryo AB measured up to 120 hrs post-fertilization by microscopic analysis; parameters: species or system Danio rerio; conditions: in vivo, read-out: MTC
Procedure, shortened: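 Embryos were placed singly per well, 10 per condition, in freshly prepared compound at 2–100 μM with 1% DMSO final. Defects, heart rate, touch-evoked locomotion and survival were scored daily by microscopy; read-out was maximum tolerated concentration.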

HepG2 = assay: Cytotoxicity against human HepG2 cells assessed as reduction in cell viability by MTT assay; assay type: cell-based
Bacillus cereus = assay: Ex vivo inhibition of Bacillus cereus Q1 ColQ1-mediated collagenolytic-activity in pig skin explant assessed as reduction in hydroxyproline release up to 400 uM preincubated for 1 hr followed by skin explant addition and measured upto 24 hrs by spectrophotometric assay
Procedure, shortened: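 Pig skin explant punches, stored in DMEM with 15% glycerol at −80 °C, incubated in DMEM with 300 nM ColQ1, 4 mM CaCl2 and 10 μM ZnCl2. Compound pre-incubated with the enzyme mixture for 1 h at 37 °C, 5% CO2, then explant added, shaken at 300 rpm at 37 °C. Medium sampled at time points; hydroxyproline measured by absorbance against a hydroxyproline calibration curve.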

Elastase [2] = biological target: T1, Elastase (Pseudomonas aeruginosa (strain ATCC 15692 / PAO1 / 1C / PRS 101 / LMG12228), UniProt P14756); assay: Inhibition of Pseudomonas aeruginosa PA14 LasB using 2-Aminobenzoyl-AlaGly-Leu-Ala-4-Nitrobenzylamide as fluorogenic substrate preincubated for 15 mins followed by substrate addition measured after 60 mins by FRET assay
Procedure, shortened: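 IC50 from at least two independent experiments, each run in duplicate. Thioacetate analogues were scored as percent inhibition at 200 μM.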

Collagenase ColH = biological target: T2, Collagenase ColH (Hathewaya histolytica, UniProt Q46085); assay: Inhibition of Clostridium histolyticum ColH peptidase domain expressed in Escherichia coli BL21(DE3) cells using Mca-Ala-Gly-Pro-Pro-Gly-Pro-Dpa-Gly-Arg-NH2 as substrate preincubated for 1 hr followed by substrate addition measured for 2 mins by FRET assay
T2 sequence (Q46085 whole entry): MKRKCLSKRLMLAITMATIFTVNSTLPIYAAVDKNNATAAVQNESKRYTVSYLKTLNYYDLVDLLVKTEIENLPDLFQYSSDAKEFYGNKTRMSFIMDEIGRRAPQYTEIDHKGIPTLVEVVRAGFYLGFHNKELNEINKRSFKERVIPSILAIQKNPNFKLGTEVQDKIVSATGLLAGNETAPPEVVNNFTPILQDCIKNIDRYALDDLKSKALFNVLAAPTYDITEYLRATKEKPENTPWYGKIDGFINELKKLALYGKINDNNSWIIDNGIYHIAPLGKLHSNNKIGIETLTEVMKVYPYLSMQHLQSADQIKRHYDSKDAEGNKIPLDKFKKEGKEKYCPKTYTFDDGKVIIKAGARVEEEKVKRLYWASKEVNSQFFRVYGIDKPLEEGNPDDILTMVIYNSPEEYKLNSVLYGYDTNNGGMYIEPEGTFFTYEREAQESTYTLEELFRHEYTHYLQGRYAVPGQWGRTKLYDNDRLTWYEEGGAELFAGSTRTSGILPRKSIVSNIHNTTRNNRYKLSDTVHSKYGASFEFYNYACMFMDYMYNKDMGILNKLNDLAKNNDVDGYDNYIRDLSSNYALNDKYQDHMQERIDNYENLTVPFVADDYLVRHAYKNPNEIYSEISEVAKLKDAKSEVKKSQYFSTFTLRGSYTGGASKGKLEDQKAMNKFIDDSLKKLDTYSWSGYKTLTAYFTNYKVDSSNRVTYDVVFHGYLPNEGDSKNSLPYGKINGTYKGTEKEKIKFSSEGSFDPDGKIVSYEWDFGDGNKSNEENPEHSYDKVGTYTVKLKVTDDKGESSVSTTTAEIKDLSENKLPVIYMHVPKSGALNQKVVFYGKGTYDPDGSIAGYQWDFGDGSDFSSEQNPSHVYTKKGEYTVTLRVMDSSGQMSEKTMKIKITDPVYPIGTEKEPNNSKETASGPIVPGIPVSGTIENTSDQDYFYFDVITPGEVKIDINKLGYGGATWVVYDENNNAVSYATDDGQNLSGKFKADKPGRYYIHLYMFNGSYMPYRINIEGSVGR
Procedure, shortened: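 Peptidolytic ColH-PD activity read by FRET. Compounds were first screened at 1 μM (means of three independent experiments), then tested dose-response with the reducing agent TCEP present. IC50 values came from at least two independent experiments run in duplicate.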

Elastase [3] = biological target: T1, Elastase; assay: Inhibition of Pseudomonas aeruginosa LasB using aminobenzoyl-Ala-Gly-Leu-Ala-p-nitro-benzyl-amide as fluorogenic substrate by fluorimetric assay

T1 sequence (P14756 whole entry): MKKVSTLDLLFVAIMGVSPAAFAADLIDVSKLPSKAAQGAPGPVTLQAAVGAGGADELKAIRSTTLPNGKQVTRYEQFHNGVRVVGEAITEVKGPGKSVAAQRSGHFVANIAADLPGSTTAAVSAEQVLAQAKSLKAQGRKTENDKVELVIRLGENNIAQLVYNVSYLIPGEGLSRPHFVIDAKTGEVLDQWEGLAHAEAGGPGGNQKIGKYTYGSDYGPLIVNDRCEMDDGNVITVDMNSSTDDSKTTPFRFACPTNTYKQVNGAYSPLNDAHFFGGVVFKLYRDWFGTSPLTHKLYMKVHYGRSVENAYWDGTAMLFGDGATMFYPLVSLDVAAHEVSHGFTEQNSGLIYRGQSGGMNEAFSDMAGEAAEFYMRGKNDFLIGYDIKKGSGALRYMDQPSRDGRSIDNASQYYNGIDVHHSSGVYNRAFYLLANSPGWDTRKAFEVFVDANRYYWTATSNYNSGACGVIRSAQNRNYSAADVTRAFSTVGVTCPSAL

With O=C1CC(CS)C(=O)N1c1ccc(F)c(F)c1 (stereo unspecified) the MIC (Pseudomonas aeruginosa) was > 100 µM.

With CC(=O)c1ccc(N2C(=O)CC(S)C2=O)cc1 (stereo unspecified) the IC50 (HEK293) was > 100 µM, the IC50 (A549) was > 100 µM and the MIC (Hathewaya histolytica) was > 100 µM. For the same molecule, the MNTC [1] was ≥ 30 µM, the IC50 (HepG2) was > 100 µM and the inhibition (Bacillus cereus) was “Active”.

For CC(=O)c1ccc(N2C(=O)CC(CS)C2=O)cc1 (stereo unspecified), the IC50 (Elastase [2]) was > 200 µM.

With CC(=O)SC1CC(=O)N(c2ccc(OC(F)(F)F)c(Cl)c2)C1=O (stereo unspecified) the IC50 (Elastase [2]) was > 200 µM.

With CC(=O)SC1CC(=O)N(c2ccc(Cl)c(Cl)c2)C1=O (stereo unspecified) the IC50 (Elastase [2]) was > 200 µM.

For CC(=O)SCC1CC(=O)N(c2ccccc2)C1=O (stereo unspecified), the IC50 (Elastase [2]) was > 200 µM.

With O=C1CC(S)C(=O)N1c1ccc(F)c(F)c1 (stereo unspecified) the MIC (Pseudomonas aeruginosa) was > 100 µM and the MNTC [1] was ≥ 30 µM.

In the case of O=C1CC(S)C(=O)N1c1ccc(Cl)c(Cl)c1 (stereo unspecified), the IC50 (HEK293) is reported as > 100 µM, the MIC (Pseudomonas aeruginosa) is reported as > 100 µM and the IC50 (A549) is reported as > 100 µM. The IC50 (HepG2) was > 100 µM.

With COc1ccc(N2C(=O)CC(CSC(C)=O)C2=O)cc1 (stereo unspecified) the IC50 (Elastase [2]) was > 200 µM.

With COc1ccc(N2C(=O)CC(SC(C)=O)C2=O)cc1 (stereo unspecified) the IC50 (Elastase [2]) was > 200 µM.

For CC(=O)c1ccc(NC(=O)CS)cc1, the IC50 (HEK293) was > 100 µM, the IC50 (A549) was > 100 µM and the IC50 (Collagenase ColH) was 0.017 µM. For the same molecule, the IC50 (HepG2) was > 100 µM.

For O=C(CS)Nc1ccc(Cl)c(Cl)c1, the IC50 (HEK293) was > 100 µM, the IC50 (A549) was > 100 µM and the MNTC [1] was 10 µM. For the same molecule, the IC50 (HepG2) was > 100 µM.

With NC(=O)[C@H](Cc1ccc(O)cc1)NC(=O)[C@H](Cc1c[nH]c2ccccc12)NC(=O)CS the Ki (Elastase [3]) was 0.0405 µM.

With O=C1CC(CS)C(=O)N1c1ccc(Cl)c(Cl)c1 (stereo unspecified) the MIC (Pseudomonas aeruginosa) was > 100 µM.

In the case of CC(=O)SCC1CC(=O)N(c2ccc(C(C)=O)cc2)C1=O (stereo unspecified), the IC50 (Elastase [2]) is reported as > 200 µM.

In the case of CC(=O)SCC1CC(=O)N(c2ccc(Cl)c(Cl)c2)C1=O (stereo unspecified), the IC50 (Elastase [2]) is reported as > 200 µM.

From ChEMBL document CHEMBL4619769, “N-Aryl-3-mercaptosuccinimides as Antivirulence Agents Targeting Pseudomonas aeruginosa Elastase and Clostridium Collagenases” (J Med Chem, 2020)
